Source: paper PMC3817526 (Nmr in Biomedicine, 2013)
pIC50: −log10 of the molar value. Counter-ions that a name gives are not always drawn. Like-named read-outs stand apart in the source and are kept apart here. One block for each compound: values may come before it.

Columns and labels:
rat Bsep (rBsep) = molecular target: T1, rat Bsep (rBsep) (Rattus norvegicus, UniProt O70127); test: Inhibition of [3H]-taurocholate uptake into rBsep membrane vesicles; assay type: biochemical; conditions: read-out: IC50, [3H]-taurocholate uptake into vesicles expressing rBsep; geometric mean, 95% CL 109.8–153.2, n = 5
T1 sequence (O70127 1-1321): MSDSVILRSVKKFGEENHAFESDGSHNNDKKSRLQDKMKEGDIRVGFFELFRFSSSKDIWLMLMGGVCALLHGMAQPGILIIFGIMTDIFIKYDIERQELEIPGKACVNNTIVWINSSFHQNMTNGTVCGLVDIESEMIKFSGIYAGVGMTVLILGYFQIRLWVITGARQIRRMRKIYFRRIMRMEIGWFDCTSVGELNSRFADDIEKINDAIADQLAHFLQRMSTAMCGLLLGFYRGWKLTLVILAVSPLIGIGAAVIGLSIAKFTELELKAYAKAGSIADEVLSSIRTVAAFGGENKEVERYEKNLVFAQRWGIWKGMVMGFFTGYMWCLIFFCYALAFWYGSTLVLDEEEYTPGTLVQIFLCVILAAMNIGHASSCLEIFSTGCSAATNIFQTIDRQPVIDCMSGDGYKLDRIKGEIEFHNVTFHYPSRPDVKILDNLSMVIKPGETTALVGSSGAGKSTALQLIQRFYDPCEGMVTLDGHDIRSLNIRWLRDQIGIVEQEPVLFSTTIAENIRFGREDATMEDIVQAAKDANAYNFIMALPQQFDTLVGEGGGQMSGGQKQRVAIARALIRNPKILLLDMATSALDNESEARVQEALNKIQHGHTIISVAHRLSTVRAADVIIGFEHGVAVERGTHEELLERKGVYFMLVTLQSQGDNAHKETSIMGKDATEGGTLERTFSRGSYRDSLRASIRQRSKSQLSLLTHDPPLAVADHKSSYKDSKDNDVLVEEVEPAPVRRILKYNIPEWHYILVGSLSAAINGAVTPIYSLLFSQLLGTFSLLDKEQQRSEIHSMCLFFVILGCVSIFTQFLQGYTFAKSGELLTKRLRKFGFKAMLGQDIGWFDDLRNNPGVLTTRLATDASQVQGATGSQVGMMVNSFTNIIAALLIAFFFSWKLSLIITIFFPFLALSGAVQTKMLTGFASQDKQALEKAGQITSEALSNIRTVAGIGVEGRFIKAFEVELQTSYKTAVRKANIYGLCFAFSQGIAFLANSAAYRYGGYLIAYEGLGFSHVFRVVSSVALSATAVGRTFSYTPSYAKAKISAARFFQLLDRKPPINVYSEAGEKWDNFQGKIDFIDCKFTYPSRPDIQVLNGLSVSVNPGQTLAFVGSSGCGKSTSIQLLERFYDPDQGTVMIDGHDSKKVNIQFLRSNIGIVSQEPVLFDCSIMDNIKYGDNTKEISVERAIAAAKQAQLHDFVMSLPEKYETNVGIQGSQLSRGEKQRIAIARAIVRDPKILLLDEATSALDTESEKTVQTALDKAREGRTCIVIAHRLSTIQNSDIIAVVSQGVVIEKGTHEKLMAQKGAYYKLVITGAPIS

rat Mrp2 (rMrp2) = rat Mrp2 (rMrp2) (Rattus norvegicus, UniProt Q63120); test: Inhibition of CDF uptake into rMrp2 membrane vesicles; assay type: biochemical; conditions: read-out: IC50, CDF uptake into vesicles expressing Mrp2; geometric mean, 95% CL 58.2–80.7, n = 4
Chain of rat Mrp2 (rMrp2) (Q63120 whole entry): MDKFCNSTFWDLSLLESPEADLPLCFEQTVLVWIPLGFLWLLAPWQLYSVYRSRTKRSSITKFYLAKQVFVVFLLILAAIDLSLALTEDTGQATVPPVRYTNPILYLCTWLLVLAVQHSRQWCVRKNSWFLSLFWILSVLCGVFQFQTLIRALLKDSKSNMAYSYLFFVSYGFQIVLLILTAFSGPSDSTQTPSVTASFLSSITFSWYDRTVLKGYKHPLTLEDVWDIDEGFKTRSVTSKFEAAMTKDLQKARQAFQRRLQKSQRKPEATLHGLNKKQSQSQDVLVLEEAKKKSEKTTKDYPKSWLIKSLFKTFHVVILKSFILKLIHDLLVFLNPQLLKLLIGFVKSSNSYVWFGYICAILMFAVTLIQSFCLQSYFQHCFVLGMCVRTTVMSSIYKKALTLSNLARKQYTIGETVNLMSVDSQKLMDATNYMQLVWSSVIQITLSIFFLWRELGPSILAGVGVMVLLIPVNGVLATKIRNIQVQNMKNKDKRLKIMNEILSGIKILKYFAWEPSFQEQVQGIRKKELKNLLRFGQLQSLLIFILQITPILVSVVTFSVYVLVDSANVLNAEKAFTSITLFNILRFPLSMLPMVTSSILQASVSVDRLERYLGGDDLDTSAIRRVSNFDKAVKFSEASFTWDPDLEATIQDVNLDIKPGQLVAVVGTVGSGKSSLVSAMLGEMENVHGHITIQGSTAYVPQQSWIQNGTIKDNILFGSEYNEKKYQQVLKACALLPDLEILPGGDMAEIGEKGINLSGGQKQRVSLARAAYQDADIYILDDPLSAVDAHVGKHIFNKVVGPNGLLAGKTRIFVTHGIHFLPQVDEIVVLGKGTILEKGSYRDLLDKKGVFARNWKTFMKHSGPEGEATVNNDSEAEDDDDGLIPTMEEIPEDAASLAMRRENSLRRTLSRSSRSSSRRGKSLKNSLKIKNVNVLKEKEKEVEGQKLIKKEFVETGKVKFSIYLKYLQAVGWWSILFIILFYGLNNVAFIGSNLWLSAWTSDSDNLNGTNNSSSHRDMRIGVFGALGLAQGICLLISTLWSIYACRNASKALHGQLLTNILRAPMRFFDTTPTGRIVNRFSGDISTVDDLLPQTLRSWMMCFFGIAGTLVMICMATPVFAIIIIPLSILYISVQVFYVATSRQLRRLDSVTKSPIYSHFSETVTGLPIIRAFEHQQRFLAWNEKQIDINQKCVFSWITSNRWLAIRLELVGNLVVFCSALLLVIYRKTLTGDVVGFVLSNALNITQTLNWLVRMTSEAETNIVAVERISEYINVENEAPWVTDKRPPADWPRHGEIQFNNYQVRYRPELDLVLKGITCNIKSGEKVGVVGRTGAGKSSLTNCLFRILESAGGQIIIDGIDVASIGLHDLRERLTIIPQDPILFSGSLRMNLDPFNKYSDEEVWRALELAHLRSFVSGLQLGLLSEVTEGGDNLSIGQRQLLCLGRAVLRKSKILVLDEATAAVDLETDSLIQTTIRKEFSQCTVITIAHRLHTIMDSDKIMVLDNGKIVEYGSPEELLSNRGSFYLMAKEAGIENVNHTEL

[1] = test system: hepatic uptake and biliary excretion of gadoxetate; assay type: in vivo, rat; conditions: for Vmax, gadoxetate efflux into bile / k1, rate of gadoxetate uptake into the hepatocyte: mean ± SEM
In short: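 Rats (298 ± 26 g), six per group, got vehicle (water, 0.5% w/v HPMC/0.1% w/v polysorbate 80) or suspended compound by oral gavage (20–2000 mg/kg). Anaesthetised 30 min post-dose; DCE-MRI began 60 min post-dose, gadoxetate given by tail-vein pump at t = 5 min, acquisition run to 60 min (1 min/volume). Hepatocyte signal derived from liver and spleen signals using extracellular fraction; k1, Vmax, KM fitted by least-squares per dose group.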

[2] = Plasma chemistry analysis after CKA; assay type: in vivo, rat
liver = test: Liver pathology analysis; assay type: in vivo; conditions: CKA 20, 200 or 500 mg/kg oral, rat
[3] = test system: gadoxetate-induced MRI liver enhancement; conditions: rats, cited from earlier work; for maximum hepatic MRI signal enhancement by gadoxetate: administration of OATP inhibitors
[4] = test system: relative liver MRI signal enhancement; conditions: healthy volunteers; cited from earlier work
[5] = Gadopentetate DCE-MRI estimation of volume fraction of extracellular space; assay type: in vivo, rat; conditions: gadopentetate 100 µmol/kg i.v., five rats, haematocrit 0.45, mean ± SEM
In short: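 Healthy rats (282 ± 9 g). IntraGate FLASH DCE-MRI: ten 2 mm slices, TR 60.3 ms, TE 1.4 ms, flip 30°, 1 min/volume. Contrast given by tail-vein pump (5 ml/min) 5 min after acquisition start; acquisition continuous for 45 min. ve taken as the tissue/plasma AUC ratio, with plasma concentration equal to whole-blood concentration/(1 − Hct). Isoflurane overdose afterwards.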

[6] = 4.7 T, plasma value assumed for liver and spleen; cited from earlier work
[7] = rats; cited from earlier work
[8] = humans; cited from earlier work
[9] = CKA 20 mg/kg oral, rat, gadoxetate 25 µmol/kg i.v.
[10] = CKA 200 mg/kg oral, rat, gadoxetate 25 µmol/kg i.v.
[11] = CKA 500 mg/kg oral, rat, gadoxetate 25 µmol/kg i.v.
[12] = CKA 2000 mg/kg oral, rat, gadoxetate 25 µmol/kg i.v.
[13] = gadoxetate 25 µmol/kg i.v. in rats given vehicle only (no CKA)

pIC50 (rat Mrp2 (rMrp2)): 4.16
effect on the kinetic parameters k1, Vmax and KM of gadoxetate ([1]; CKA 20 mg/kg oral, compared with vehicle): no significant effect
Vmax, gadoxetate efflux into bile [1, 9]: 2.9 ± 0.4 µmol/s
k1, rate of gadoxetate uptake into the hepatocyte [1, 9]: 26.1 ± 3.3 µmol/s
Vmax, gadoxetate efflux into bile [1, 10]: 0.6 ± 0.2 µmol/s
k1, rate of gadoxetate uptake into the hepatocyte [1, 10]: 6.6 ± 1.9 µmol/s
gadoxetate enhancement of the bowel (images) ([1]; CKA 500 mg/kg oral): no enhancement
Vmax, gadoxetate efflux into bile [1, 11]: 0.1 ± 0.1 µmol/s
k1, rate of gadoxetate uptake into the hepatocyte [1, 11]: 1.7 ± 0.4 µmol/s
Vmax, gadoxetate efflux into bile [1, 12]: 0.1 ± 0.1 µmol/s
k1, rate of gadoxetate uptake into the hepatocyte [1, 12]: 1.2 ± 0.2 µmol/s
rate of gadoxetate uptake into the liver and clearance from the liver into the GI tract (images) ([1]; CKA 200 and 500 mg/kg oral, compared with vehicle): marked and dose-dependent reduction
plasma bile acids ([2]; CKA 20-2000 mg/kg oral, rat): marked dose-dependent increases
plasma total bilirubin ([2]; CKA 20-2000 mg/kg oral, rat): marked dose-dependent increases
Structure (SMILES): O=C(O)c1cc2cc(O)ccc2n1Cc1ccc(Cl)c(C(F)(F)F)c1 [CKA, 1-(4-chloro-3-trifluoromethyl-benzyl)-5-hydroxy-1-H-indole-2-carboxylic acid]
pIC50 (rat Bsep (rBsep)): 3.89
plasma ALT levels ([2]; CKA 20-2000 mg/kg oral, rat, most evident at 500 and 2000 mg/kg): dose-related increase
plasma ALT value ([2]; single animal with necrosis, CKA 2000 mg/kg): 344 IU/l
liver histology (H&E liver sections) (liver): no histological features indicative of drug-induced hepatotoxicity

Structure (SMILES): C=CC1=C(C)/C(=C/c2[nH]c(Cc3[nH]c(/C=C4\NC(=O)C(C)=C4C=C)c(C)c3CCC(=O)O)c(CCC(=O)O)c2C)NC1=O [bilirubin]
maximum hepatic MRI signal enhancement by gadoxetate [3]: reduction

Structure (SMILES): O=C1OC(c2ccc(O)c(S(=O)(=O)O)c2)(c2ccc(O)c(S(=O)(=O)O)c2)c2c(Br)c(Br)c(Br)c(Br)c21 [bromosulfophthalein]
maximum hepatic MRI signal enhancement by gadoxetate [3]: reduction

Structure (SMILES): N.N.[Cl][Pt][Cl] [cisplatin]
maximum hepatic MRI signal enhancement by gadoxetate [3]: reduction

Structure (SMILES): COc1cccc2c1C(=O)c1c(O)c3c(c(O)c1C2=O)C[C@@](O)(C(=O)CO)C[C@@H]3O[C@H]1C[C@H](N)[C@H](O)[C@H](C)O1 [doxorubicin hydrochloride]
maximum hepatic MRI signal enhancement by gadoxetate [3]: reduction

Structure (SMILES): CC[C@H]1OC(=O)[C@H](C)[C@@H](O[C@H]2C[C@@](C)(OC)[C@@H](O)[C@H](C)O2)[C@H](C)[C@@H](O[C@@H]2O[C@H](C)C[C@H](N(C)C)[C@H]2O)[C@](C)(O)C[C@@H](C)C(=O)[C@H](C)[C@@H](O)[C@]1(C)O [erythromycin]
relative liver MRI signal enhancement versus control subjects [4]: did not show a statistically significant difference

Structure (SMILES): C[C@]12CC[C@@H]3c4ccc(O)cc4CC[C@H]3[C@@H]1CC[C@@H]2O[C@@H]1O[C@H](C(=O)O)[C@@H](O)[C@H](O)[C@H]1O [estradiol 17-β-D-glucuronide]
gadoxetate-induced MRI liver enhancement ([3]; single administration): transiently prolonged

liver fractional extracellular space (AUC ratio tissue/plasma) [5]: 0.23 ± 0.02
spleen fractional extracellular space (AUC ratio tissue/plasma) [5]: 0.43 ± 0.02
Structure (SMILES): O=C([O-])CN(CCN(CC(=O)[O-])CC(=O)O)CCN(CC(=O)[O-])CC(=O)O.[Gd+3] [gadopentetate]
relaxivity r1 [6]: 3.8 s⁻¹ mM⁻¹

Vmax, gadoxetate efflux into bile [1, 13]: 2.9 ± 0.3 µmol/s
k1, rate of gadoxetate uptake into the hepatocyte [1, 13]: 29.4 ± 3.0 µmol/s
Structure (SMILES): CCOc1ccc(C[C@@H](CN(CCN(CC(=O)[O-])CC(=O)[O-])CC(=O)[O-])N(CC(=O)[O-])CC(=O)[O-])cc1.[Gd+3].[H+].[H+] [gadoxetate]
gadoxetate clearance, biliary [7]: 70%
gadoxetate clearance, renal [7]: 30%
excreted via each route (biliary, renal) [8]: 50%
relaxivity r1 [6]: 5.9 s⁻¹ mM⁻¹

Structure (SMILES): C[C@]12C=CC(=O)C=C1CC[C@@H]1[C@@H]2[C@@H](O)C[C@@]2(C)[C@H]1CC[C@]2(O)C(=O)CO [prednisolone]
maximum hepatic MRI signal enhancement by gadoxetate [3]: reduction

Structure (SMILES): CC(C)NCC(O)COc1cccc2ccccc12 (stereo not shown) [propranolol hydrochloride]
maximum hepatic MRI signal enhancement by gadoxetate [3]: reduction

Structure (SMILES): CO[C@H]1/C=C/O[C@@]2(C)Oc3c(C)c(O)c4c(O)c(c(/C=N/N5CCN(C)CC5)c(O)c4c3C2=O)NC(=O)/C(C)=C\C=C\[C@H](C)[C@H](O)[C@@H](C)[C@@H](O)[C@@H](C)[C@H](OC(C)=O)[C@@H]1C [rifampicin]
maximum hepatic MRI signal enhancement by gadoxetate [3]: reduction

Structure (SMILES): CO[C@H]1/C=C/O[C@@]2(C)Oc3c(C)c(O)c4c(O)c(cc(O)c4c3C2=O)NC(=O)/C(C)=C\C=C\[C@H](C)[C@H](O)[C@@H](C)[C@@H](O)[C@@H](C)[C@H](OC(C)=O)[C@@H]1C [rifamycin]
maximum hepatic MRI signal enhancement by gadoxetate [3]: reduction
